According to paper PMC5096746 (Drug Design, Development and Therapy, 2016):
Marks after values point to notes of the source that are not given here.

Assays:
[1] = tested on: TNFα; assay: In vitro TNFα assay; format: cell-based; details: Mus musculus, RAW264.7, read-out: TNFα inhibition
In short: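 Macrophages grown in RPMI 1640 with 10% FBS, penicillin and streptomycin. Cells preincubated with cytochalasin D (2.5 μM/10^6 cells) for 30 min, then seeded at 2×10^6 cells/mL. LPS added with test compound or celecoxib at 20 μM for 24 h. Supernatant TNFα measured by sandwich ELISA (TMB substrate, 30 min dark, H2SO4 stop, A450) against kit standard.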

[2] = tested on: NO (nitrite) in RAW264.7 mouse macrophages; assay: Nitric oxide; format: cell-based; details: 20 µM compound, LPS-stimulated, LPS alone 20.46±1.03
[3] = tested on: carrageenan-induced rat-paw edema; assay: Carrageenan-induced rat-paw edema, in vivo anti-inflammatory activity; parameters: species or system Wistar rats; details: oral, dose equimolar to ibuprofen 20 mg/kg; for Anti-inflammatory activity (% inhibition ± SEM) 3 hours: 3 hours post-carrageenan; for Anti-inflammatory activity (% inhibition ± SEM) 4 hours: 4 hours post-carrageenan
[4] = tested on: gastric mucosa; assay: Acute ulcerogenic activity; format: in vivo; details: rats
In short: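 Rats; controls received 0.5% carboxymethyl cellulose. After dosing, rats were fed a normal diet for 17 h and then killed. Stomachs opened along the greater curvature and mucosa examined under microscopy. Scoring: 0.5 redness, 1 spot ulcer, 1.5 haemorrhagic streaks, 2 ulcers >3 but <5, 3 ulcers >5. Severity index = treated-group mean score minus control mean.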

Structure (SMILES) | inhibition at 20 µM [1] | NO (nitrite/mg, mmol/mg) 20 µM [2] | NO (nitrite/mg, mmol/mg) 20 µM ([2]; listed as celecoxib) | Anti-inflammatory activity (% inhibition ± SEM) 3 hours [3] | Anti-inflammatory activity (% inhibition ± SEM) 4 hours [3] | Gastric ulceration / mucosal damage (histopathology, in words) ([4]; 60 mg/kg) | Ulcerogenic activity (severity index ± SEM) ([4]; 60 mg/kg oral, killed after 17 hours, mean score minus control score)
Cc1ccc(-c2cc(C(F)(F)F)nn2-c2ccc(S(N)(=O)=O)cc2)cc1 [Celecoxib, celecoxib] | 72% | 7.53 ± 0.23 mmol/mg | 7.53 mmol/mg |  |  |  | 
c1ccc(COc2ccc(-c3nn(-c4ccccc4)cc3CNc3ccccc3)cc2)cc1 [Compound 5a, N-((3-(4-(Benzyloxy)phenyl)-1-phenyl-1H-pyrazol-4-yl)methyl)aniline] |  |  |  | 50.77±4.28 ^c % | 47.91±4.39 ^c % |  | 
CC(C)Cc1ccc(C(C)C(=O)O)cc1 (stereo not drawn) [Ibuprofen, ibuprofen] |  |  |  | 81.32±0.59 ^a % | 79.23±0.4 ^a % | mucosal cell damage | 1.16±0.4
